For six molecules, inhibition and Activity results are on record in ChEMBL document CHEMBL1156741, “Development of photoaffinity probes for gamma-secretase equipped with a nitrobenzenesulfonamide-type cleavable linker” (Bioorg Med Chem Lett, 2009).

The nature of test [1]: Inhibition of gamma-secretase assessed as inhibition of Abeta40 generation at 1 uM.
Test [2] can be described thus: Inhibition of gamma-secretase assessed as inhibition of Abeta42 generation at 1 uM.
The target of test [3] is T1, Gamma-secretase (Homo sapiens) (UniProt Q96BI3+Q9NZ42+Q8WW43+P49768+Q92542+P49810). The test is described as follows: Binding affinity to gamma-secretase in human HeLa cell lysate assessed as presenilin 1 C-terminal fragment photolabeling by Western blotting. In kind it is cell-free. In short, it runs like this: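 CHAPSO-solubilized HeLa cell lysate (about 150 µg) was mixed with the probe and photolabeled. PS1 CTF labeling was then detected by western blotting on nitrocellulose with chemiluminescence.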

Test [4] addresses T1, Gamma-secretase (Homo sapiens). Briefly: Binding affinity to gamma-secretase in human HeLa cell lysate assessed as biotinylated presenilin 1 C-terminal fragment by Western blotting in presence of 2-mercaptoethanol. The test is classed as cell-free. The gist of the method:
(§1)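 Streptavidin sepharose beads carrying biotinylated proteins captured after photolabeling were treated in carbonate buffer (pH 9.2) with 2% SDS, with or without 3% 2-mercaptoethanol, for 4 h at 20 °C. Proteins were transferred to nitrocellulose and detected by western blotting with chemiluminescence.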
Background: In western blotting, separated proteins are transferred to a membrane and probed.

The target is the same in test [5]. The test is described as follows: Binding affinity to gamma-secretase in human HeLa cell lysate assessed as biotinylated presenilin 1 C-terminal fragment by Western blotting in absence of 2-mercaptoethanol. In kind it is cell-free. The gist of the method: as §1

Active and inactive are the calls of the source. The calls are words filed in the database; no cut-off is given here.

For the molecule `C[C@H](NC(=O)Cc1cc(F)cc(F)c1)C(=O)N[C@H](C(=O)OC(C)(C)C)c1ccccc1`, the inhibition in test [1] was 77.4%; in test [2], 76.3%.
Consider `C[C@H](NC(=O)[C@@H](NC(=O)Cc1cc(F)cc(F)c1)c1ccccc1)C(=O)NCc1ccc(C(=O)c2ccc(CNCCCCCCCC(=O)NCCCCCCCN(C)S(=O)(=O)c3ccc(C(=O)NCCCCCC(=O)CCCC[C@@H]4SC[C@@H]5NC(=O)N[C@@H]54)cc3[N+](=O)[O-])cc2)cc1`, for which the inhibition in test [1] worked out at 62.3%; in test [2], 89.3%. In test [3], the result was Active.
Turning to `C[C@H](NC(=O)[C@@H](NC(=O)Cc1cc(F)cc(F)c1)c1ccccc1)C(=O)NCc1ccc(C(=O)c2ccc(CNCCCCCC(=O)NCCCN(C)S(=O)(=O)c3ccc(C(=O)NCCCCCC(=O)CCCC[C@@H]4SC[C@@H]5NC(=O)N[C@@H]54)cc3[N+](=O)[O-])cc2)cc1`, the figures for the inhibition in test [1] and in test [2] were 54.9% and 60.2%, respectively. For the same molecule, the result in test [3] was Active.
`C[C@H](NC(=O)[C@@H](NC(=O)Cc1cc(F)cc(F)c1)c1ccccc1)C(=O)NCc1ccc(C(=O)c2ccc(CNCCCCCCCC(=O)NCCCN(C)S(=O)(=O)c3ccc(C(=O)NCCCCCC(=O)CCCC[C@@H]4SC[C@@H]5NC(=O)N[C@@H]54)cc3[N+](=O)[O-])cc2)cc1`: the inhibition in test [1] amounted to 62.8%; in test [2], 66.2%. In addition, the result in test [4] and in test [3] was Active. Besides, in test [5], the result was inactive.
Consider `C[C@H](NC(=O)[C@@H](NC(=O)Cc1cc(F)cc(F)c1)c1ccccc1)C(=O)NCc1ccc(C(=O)c2ccc(CNCC(=O)NCCCCCCCN(C)S(=O)(=O)c3ccc(C(=O)NCCCCCC(=O)CCCC[C@@H]4SC[C@@H]5NC(=O)N[C@@H]54)cc3[N+](=O)[O-])cc2)cc1`, for which the inhibition in test [1] is 81.9%; in test [2], 77%. Moreover, the result in test [3] was Active.
The matching figures for `C[C@H](NC(=O)[C@@H](NC(=O)Cc1cc(F)cc(F)c1)c1ccccc1)C(=O)NCc1ccc(C(=O)c2ccc(CNCCCCCC(=O)NCCCCCCCN(C)S(=O)(=O)c3ccc(C(=O)NCCCCCC(=O)CCCC[C@@H]4SC[C@@H]5NC(=O)N[C@@H]54)cc3[N+](=O)[O-])cc2)cc1`: 78.2%, 59.3% and “Active”.

For orientation: inhibition means the change of the read-out against control, counted positive when it falls.
